ChEMBL document CHEMBL1142862, “Selective NR1/2B N-methyl-D-aspartate receptor antagonists among indole-2-carboxamides and benzimidazole-2-carboxamides” (J Med Chem, 2007)

What follows are compounds tested on Mus musculus (assay: Inhibition of formalin induced nociception in ip dosed NMRI mouse by measuring pain-related licking behavior in late phase). Conditions: not given.
Type: functional
Summary of the method: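 Mouse formalin test: 20 µL 1% formalin in 0.9% saline injected s.c. into the dorsal right hindpaw. Compound given i.p. Pain-related licking scored at the peak of the second (persistent, 10-60 min) phase. ED50 reported.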

SMILES | ED50
C[C@@H](CN1CCC(Cc2ccccc2)CC1)[C@@H](O)c1ccc(O)cc1 | 5.1 mg/kg

What follows are compounds tested on Mus musculus (assay: Inhibition of formalin induced nociception in orally dosed NMRI mouse by measuring pain-related licking behavior in late phase). Conditions: po.
Type: functional
Summary of the method: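 Mice fasted 14-16 h with free 20% glucose. Compound or vehicle (5% Tween 80) given orally 15 min before s.c. injection of 20 µL 1% formalin in 0.9% saline into the dorsal right hindpaw. Licking measured at the peak of the second phase (10-60 min). ED50 reported.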

SMILES | ED50
O=C(c1cc2ccc(O)cc2[nH]1)N1CCC(Cc2ccccc2)CC1 | 1.7 mg/kg
O=c1[nH]c2ccc([S+]([O-])CCN3CCC(Cc4ccc(F)cc4)CC3)cc2o1 (configuration not stated) [BESONPRODIL] | 2.4 mg/kg
C[C@@H]([C@@H](O)c1ccc(O)cc1)N1CCC(O)(c2ccccc2)CC1 [TRAXOPRODIL] | > 20 mg/kg

Each compound was assayed against T1, Glutamate receptor ionotropic, NMDA 2B (Rattus norvegicus, UniProt Q00960) (assay: Antagonist activity at NR2B NMDA receptor in Wistar rat neocortical cells assessed as inhibition of NMDA-evoked elevation of intracellular calcium concentration). Conditions: not given.
Type: functional, cell-based
Summary of the method: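 Rat primary neocortical cultures (trypsinised cortex, poly-D-lysine coated wells, glial proliferation stopped with […], serum-free N2 medium) used after 3-10 days in vitro. Compound added (<0.1% DMSO), 5 min baseline, then 40 µM NMDA and 5 min fluorescence recording.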

T1 sequence (Q00960 whole entry): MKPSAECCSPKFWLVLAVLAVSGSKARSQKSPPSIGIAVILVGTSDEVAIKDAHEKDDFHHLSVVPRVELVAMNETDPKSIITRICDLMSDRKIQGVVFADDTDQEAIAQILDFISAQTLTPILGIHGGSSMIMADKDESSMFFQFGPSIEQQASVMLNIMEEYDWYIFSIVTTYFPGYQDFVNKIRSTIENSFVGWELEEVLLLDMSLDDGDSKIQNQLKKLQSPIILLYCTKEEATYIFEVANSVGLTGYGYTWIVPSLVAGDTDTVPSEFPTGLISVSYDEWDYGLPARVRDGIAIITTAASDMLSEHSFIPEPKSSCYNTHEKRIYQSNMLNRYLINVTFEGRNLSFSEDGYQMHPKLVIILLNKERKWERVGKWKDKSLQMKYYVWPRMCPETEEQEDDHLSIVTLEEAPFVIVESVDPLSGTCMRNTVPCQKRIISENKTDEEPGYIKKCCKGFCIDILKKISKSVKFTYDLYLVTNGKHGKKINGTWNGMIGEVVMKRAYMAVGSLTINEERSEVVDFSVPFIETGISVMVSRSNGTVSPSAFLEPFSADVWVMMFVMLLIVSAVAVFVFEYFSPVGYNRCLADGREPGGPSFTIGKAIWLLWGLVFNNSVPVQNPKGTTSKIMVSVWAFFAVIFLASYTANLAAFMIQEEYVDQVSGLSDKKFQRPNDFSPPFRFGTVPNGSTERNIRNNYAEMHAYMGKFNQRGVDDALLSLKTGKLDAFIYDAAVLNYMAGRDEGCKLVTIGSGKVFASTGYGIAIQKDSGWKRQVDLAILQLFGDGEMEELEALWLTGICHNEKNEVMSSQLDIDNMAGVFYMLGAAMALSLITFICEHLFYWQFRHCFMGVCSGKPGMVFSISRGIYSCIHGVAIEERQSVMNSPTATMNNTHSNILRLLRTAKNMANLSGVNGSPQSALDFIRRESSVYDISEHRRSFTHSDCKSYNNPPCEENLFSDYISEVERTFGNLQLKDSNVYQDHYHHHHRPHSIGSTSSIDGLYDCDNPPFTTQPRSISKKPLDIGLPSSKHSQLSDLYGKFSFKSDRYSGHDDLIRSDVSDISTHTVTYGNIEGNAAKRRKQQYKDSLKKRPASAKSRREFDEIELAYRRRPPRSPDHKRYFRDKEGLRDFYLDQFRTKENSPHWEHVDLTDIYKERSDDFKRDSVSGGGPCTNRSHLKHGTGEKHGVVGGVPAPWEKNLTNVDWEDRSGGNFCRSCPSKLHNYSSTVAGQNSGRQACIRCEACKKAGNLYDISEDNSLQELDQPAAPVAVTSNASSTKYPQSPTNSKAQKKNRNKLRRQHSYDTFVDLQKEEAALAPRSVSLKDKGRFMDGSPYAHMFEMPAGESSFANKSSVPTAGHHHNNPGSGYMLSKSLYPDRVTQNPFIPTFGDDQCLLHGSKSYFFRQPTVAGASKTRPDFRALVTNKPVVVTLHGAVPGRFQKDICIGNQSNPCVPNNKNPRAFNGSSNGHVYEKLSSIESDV

SMILES | IC50
O=C(c1cc2cccc(O)c2[nH]1)N1CCC(Cc2ccccc2)CC1 | 165 nM
COc1ccc(CC2CCCCN2C(=O)c2cc3ccc(O)cc3[nH]2)cc1 (configuration not stated) | > 8000 nM
O=C(c1nc2cc3[nH]c(=O)oc3cc2[nH]1)N1CCC(Cc2ccccc2)CC1 | 193 nM
Oc1ccc2cc(CN3CCC(Cc4ccccc4)CC3)[nH]c2c1 | 1160 nM
O=S(=O)(c1cc2ccc(O)cc2[nH]1)N1CCC(Cc2ccccc2)CC1 | > 8000 nM
Nc1ccc2cc(C(=O)N3CCC(Cc4ccccc4)CC3)[nH]c2c1 | 627 nM
O=C(c1ccccc1)C1CCN(C(=O)c2cc3ccc(O)cc3[nH]2)CC1 | 744 nM
CS(=O)(=O)Nc1ccc2[nH]c(C(=O)N3CCC(Cc4ccccc4)CC3)cc2c1 | 631 nM
COc1ccccc1CC1CCN(C(=O)c2cc3ccc(O)cc3[nH]2)CC1 | 249 nM
O=C(c1cc2cc(O)ccc2o1)N1CCC(Cc2ccccc2)CC1 | 1900 nM
O=C(c1cc2ccc(O)cc2[nH]1)N1CCC(c2ccccc2)CC1 | > 8000 nM
O=C(c1cc2ccc(O)cc2[nH]1)N1CCC(CCc2ccccc2)CC1 | 875 nM
Cn1c(C(=O)N2CCC(Cc3ccccc3)CC2)cc2ccc(O)cc21 | 5770 nM
O=C(c1cc2cc(O)ccc2s1)N1CCC(Cc2ccccc2)CC1 | 5610 nM
Cc1ccc(CC2CCN(C(=O)c3cc4ccc(O)cc4[nH]3)CC2)cc1 | 208 nM
Nc1ccc2[nH]c(C(=O)N3CCC(Cc4ccccc4)CC3)cc2c1 | 596 nM
O=C(c1nc2ccc(O)cc2s1)N1CCC(Cc2ccccc2)CC1 | 2600 nM

More lines, now with the values ahead:

IC50 | SMILES
159 nM | C[C@@H](CN1CCC(Cc2ccccc2)CC1)[C@@H](O)c1ccc(O)cc1
111 nM | O=C(c1cc2ccc(O)cc2[nH]1)N1CCC(C(O)c2ccccc2)CC1 (configuration not stated)
107 nM | O=C(c1cc2ccc(O)cc2[nH]1)N1CCC(Oc2ccccc2)CC1
90 nM | O=C(c1cc2ccc(O)cc2[nH]1)N1CCC(Cc2ccc(F)cc2)CC1
80 nM | COc1ccc(CC2CCN(C(=O)c3cc4ccc(O)cc4[nH]3)CC2)cc1
58 nM | O=C(c1cc2c(ccc3cn[nH]c32)[nH]1)N1CCC(Cc2ccccc2)CC1
50 nM | O=C(c1cc2c(ccc3[nH]cnc32)[nH]1)N1CCC(Cc2ccccc2)CC1
47 nM | O=C(c1cc2c(NCc3ccccc3)cccc2[nH]1)N1CCC(Cc2ccccc2)CC1
40 nM | Nc1ccc2[nH]c(C(=O)N3CCC(Cc4ccccc4)CC3)nc2c1
38 nM | O=C(c1cc2ccc(O)cc2[nH]1)N1CCC(Cc2cccc(F)c2)CC1
31 nM | O=C(c1cc2cc(O)cc(O)c2[nH]1)N1CCC(Cc2ccccc2)CC1
30 nM | CS(=O)(=O)Nc1ccc2cc(C(=O)N3CCC(Cc4ccccc4)CC3)[nH]c2c1
25 nM | O=C(c1cc2cc(O)ccc2[nH]1)N1CCC(Cc2ccccc2)CC1
20 nM | O=C(c1cc2c(ccc3[nH]ncc32)[nH]1)N1CCC(Cc2ccccc2)CC1
16 nM | O=C(c1cc2c(O)cccc2[nH]1)N1CCC(Cc2ccccc2)CC1
16 nM | O=C(c1cc2ccc(O)cc2[nH]1)N1CCC(OCc2ccccc2)CC1
8.6 nM | CS(=O)(=O)Nc1ccc2nc(CN3CCC(Cc4ccccc4)CC3)[nH]c2c1
8.5 nM | N=C(c1cc2ccc(O)cc2[nH]1)N1CCC(Cc2ccccc2)CC1
6.5 nM | O=C(c1cc2c(O)cc(O)cc2[nH]1)N1CCC(Cc2ccccc2)CC1
4.3 nM | Nc1cccc2[nH]c(C(=O)N3CCC(Cc4ccccc4)CC3)cc12
3 nM | O=C(c1nc2c(O)ccc(O)c2[nH]1)N1CCC(Cc2ccccc2)CC1
2.9 nM | O=C(c1nc2cc(O)ccc2[nH]1)N1CCC(Oc2ccc(F)cc2)CC1
2.5 nM | COc1cccc(CC2CCN(C(=O)c3nc4cc(O)ccc4[nH]3)CC2)c1
2.4 nM | Cc1cccc(CC2CCN(C(=O)c3nc4cc(O)ccc4[nH]3)CC2)c1
1.7 nM | O=C(c1nc2cc(O)ccc2[nH]1)N1CCC(Oc2ccc(Cl)cc2)CC1
1.3 nM | CS(=O)(=O)Nc1ccc2[nH]c(C(=O)N3CCC(Cc4ccccc4)CC3)nc2c1
1.1 nM | Cc1ccc(OC2CCN(C(=O)c3nc4cc(O)ccc4[nH]3)CC2)cc1

What follows are compounds tested against T1, Glutamate receptor ionotropic, NMDA 2B (assay: Displacement of [3H]Ro 25,6981 from NR2B NMDA receptor in rat forebrain). Conditions: not given.
Summary of the method: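 Rat forebrain membranes were washed and suspended in 5 mM TRIS-HCl, pH 7.4, at 1 mg protein/mL. They were incubated 2 h at room temperature with 4 nM [3H]Ro-25,6981 and at least seven compound concentrations. Nonspecific binding was defined with 10 µM Ro-25,6981. Bound and free ligand were separated by GF/B filtration, and filters were counted by liquid scintillation. Results were expressed as % inhibition of specific binding.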

SMILES | IC50
O=C(c1cc2cccc(O)c2[nH]1)N1CCC(Cc2ccccc2)CC1 | 380 nM
CS(=O)(=O)Nc1cccc2[nH]c(C(=O)N3CCC(Cc4ccccc4)CC3)cc12 | 215 nM
O=C(c1cc2ccc(O)cc2o1)N1CCC(Cc2ccccc2)CC1 | > 10000 nM
CS(=O)(=O)Nc1ccc2[nH]c(C(=O)N3CCC(Cc4ccccc4)CC3)cc2c1 | 1540 nM
O=C(c1cc2cc(O)ccc2o1)N1CCC(Cc2ccccc2)CC1 | > 10000 nM
O=C(c1cc2ccc(O)cc2[nH]1)N1CCC(CCc2ccccc2)CC1 | 359 nM
O=C(c1cc2cc3[nH]c(=O)oc3cc2[nH]1)N1CCC(Cc2ccccc2)CC1 | 23 nM
O=C(c1cc2cc(O)ccc2s1)N1CCC(Cc2ccccc2)CC1 | > 10000 nM
Cc1ccc(CC2CCN(C(=O)c3cc4ccc(O)cc4[nH]3)CC2)cc1 | 28 nM

Results, then the compound that gave them:

IC50 | SMILES
60 nM | O=C(c1cc2ccc(O)cc2[nH]1)N1CCC(C(O)c2ccccc2)CC1 (configuration not stated)
89 nM | O=C(c1cc2ccc(O)cc2[nH]1)N1CCC(Oc2ccccc2)CC1
12 nM | O=C(c1cc2ccc(O)cc2[nH]1)N1CCC(Cc2ccc(F)cc2)CC1
17 nM | COc1ccc(CC2CCN(C(=O)c3cc4ccc(O)cc4[nH]3)CC2)cc1
64 nM | O=C(c1cc2c(ccc3cn[nH]c32)[nH]1)N1CCC(Cc2ccccc2)CC1
6 nM | O=C(c1cc2c(ccc3[nH]cnc32)[nH]1)N1CCC(Cc2ccccc2)CC1
191 nM | O=C(c1cc2c(NCc3ccccc3)cccc2[nH]1)N1CCC(Cc2ccccc2)CC1
143 nM | Nc1ccc2[nH]c(C(=O)N3CCC(Cc4ccccc4)CC3)nc2c1
31 nM | O=C(c1cc2ccc(O)cc2[nH]1)N1CCC(Cc2cccc(F)c2)CC1
106 nM | O=C(c1cc2cc(O)cc(O)c2[nH]1)N1CCC(Cc2ccccc2)CC1
9 nM | CS(=O)(=O)Nc1ccc2cc(C(=O)N3CCC(Cc4ccccc4)CC3)[nH]c2c1
31 nM | O=C(c1cc2cc(O)ccc2[nH]1)N1CCC(Cc2ccccc2)CC1
5 nM | O=C(c1cc2c(ccc3[nH]ncc32)[nH]1)N1CCC(Cc2ccccc2)CC1
18 nM | O=C(c1cc2c(O)cccc2[nH]1)N1CCC(Cc2ccccc2)CC1
47 nM | O=C(c1cc2ccc(O)cc2[nH]1)N1CCC(OCc2ccccc2)CC1
10 nM | N=C(c1cc2ccc(O)cc2[nH]1)N1CCC(Cc2ccccc2)CC1
6 nM | O=C(c1cc2c(O)cc(O)cc2[nH]1)N1CCC(Cc2ccccc2)CC1
12 nM | Nc1cccc2[nH]c(C(=O)N3CCC(Cc4ccccc4)CC3)cc12
10 nM | O=C(c1nc2c(O)ccc(O)c2[nH]1)N1CCC(Cc2ccccc2)CC1
6 nM | O=C(c1nc2cc(O)ccc2[nH]1)N1CCC(Oc2ccc(F)cc2)CC1
3 nM | COc1cccc(CC2CCN(C(=O)c3nc4cc(O)ccc4[nH]3)CC2)c1
5 nM | Cc1cccc(CC2CCN(C(=O)c3nc4cc(O)ccc4[nH]3)CC2)c1
14 nM | O=C(c1nc2cc(O)ccc2[nH]1)N1CCC(Oc2ccc(Cl)cc2)CC1
3 nM | CS(=O)(=O)Nc1ccc2[nH]c(C(=O)N3CCC(Cc4ccccc4)CC3)nc2c1
3 nM | Cc1ccc(OC2CCN(C(=O)c3nc4cc(O)ccc4[nH]3)CC2)cc1
